Measurements as given in ChEMBL document CHEMBL4011622, “The Structure-Activity Relationship of a Tetrahydroisoquinoline Class of N-Methyl-d-Aspartate Receptor Modulators that Potentiates GluN2B-Containing N-Methyl-d-Aspartate Receptors” (J Med Chem, 2017).

Legend:
[1] = biological target: Ionotropic glutamate receptor NMDA 1/2D (Rattus norvegicus, UniProt P35439+Q62645); experiment: Positive allosteric modulation of recombinant rat GluN1/GluN2D receptor expressed in xenopus laevis oocyte assessed as potentiation of glutamate and glycine-induced current response at holding potential -40mV by two electrode voltage clamp method
In short: (§1)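 Two-electrode voltage clamp at -40 mV, 23°C, pH 7.4 Ba²⁺ recording solution, on Xenopus oocytes expressing rat NMDA receptors. Currents were evoked by 100 µM glutamate plus 30 µM glycine, with compound co-applied (DMSO 0.05–0.5% final). Each compound used at least 4 oocytes from at least 2 frogs.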

[2] = biological target: Glutamate NMDA receptor; Grin1/Grin2b (Rattus norvegicus) (UniProt P35439+Q00960); experiment: Positive allosteric modulation of recombinant rat GluN1/GluN2B receptor expressed in xenopus laevis oocyte assessed as potentiation of glutamate and glycine-induced current response at 30 uM at holding potential -40mV by two electrode voltage clamp method relative to control
In short: as §1, with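 “final). […]” for “final).”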

[3] = biological target: Glutamate NMDA receptor; Grin1/Grin2c (Rattus norvegicus) (UniProt P35439+Q00961); experiment: Positive allosteric modulation of recombinant rat GluN1/GluN2C receptor expressed in xenopus laevis oocyte assessed as potentiation of glutamate and glycine-induced current response at 30 uM at holding potential -40mV by two electrode voltage clamp method relative to control; in short: as §1
[4] = biological target: Ionotropic glutamate receptor NMDA 1/2D (Rattus norvegicus) (UniProt P35439+Q62645); experiment: Positive allosteric modulation of recombinant rat GluN1/GluN2D receptor expressed in xenopus laevis oocyte assessed as potentiation of glutamate and glycine-induced current response at 30 uM at holding potential -40mV by two electrode voltage clamp method relative to control; in short: as §1
[5] = biological target: Glutamate NMDA receptor; Grin1/Grin2b (Rattus norvegicus, UniProt P35439+Q00960); experiment: Positive allosteric modulation of recombinant rat GluN1/GluN2B receptor expressed in xenopus laevis oocyte assessed as potentiation of glutamate and glycine-induced current response at holding potential -40mV by two electrode voltage clamp method; in short: as §1
[6] = biological target: Glutamate NMDA receptor; Grin1/Grin2c (Rattus norvegicus, UniProt P35439+Q00961); experiment: Positive allosteric modulation of recombinant rat GluN1/GluN2C receptor expressed in xenopus laevis oocyte assessed as potentiation of glutamate and glycine-induced current response at holding potential -40mV by two electrode voltage clamp method; in short: as §1

| SMILES | EC50 [1] [nM] | Activity [2] [%] | Emax [2] [%] | Activity [3] [%] | Emax [3] [%] | Activity [4] [%] | Emax [4] [%] | EC50 [5] [nM] | EC50 [6] [nM] |
| --- | --- | --- | --- | --- | --- | --- | --- | --- | --- |
| COc1ccc(OCC2c3ccc(NC(C)C)cc3CCN2C(=O)c2cccc(Cl)c2)cc1 (stereo unspecified) | 5100 | 138 | 141 | 239 | 261 | 333 | 363 | 9300 | 4700 |
| CCOc1ccc(OCC2c3ccc(OCC(C)C)cc3CCN2C(=O)c2cccc(Cl)c2)cc1 (stereo unspecified) | 1500 | 294 | 293 | 238 | 242 | 342 | 351 | 1000 | 1000 |
| CCOc1ccc2c(c1)CCN(C(=O)c1cccc(Cl)c1)C2COc1ccc(OC)cc1 (stereo unspecified) | 3000 | 158 | 167 | 285 | 294 | 329 | 344 | 7800 | 2400 |
| CCOc1ccc(OCC2c3ccc(OCC)cc3CCN2C(=O)c2cccc(Cl)c2)cc1 (stereo unspecified) | – | 104 | – | 91 | – | 75 | – | – | – |
| CCC(CC)Oc1ccc2c(c1)CCN(C(=O)c1cccc(Cl)c1)C2COc1ccc(OC)cc1 (stereo unspecified) | 1700 | 331 | 344 | 286 | 294 | 381 | 390 | 1800 | 1600 |
| CCOc1ccc(OCC2c3ccc(OC4CCCC4)cc3CCN2C(=O)c2cccc(F)c2)cc1 (stereo unspecified) | 4900 | 202 | 210 | 169 | 173 | 161 | 163 | 4400 | 4500 |
| CC(C)Oc1ccc(OCC2c3ccc(OC(C)C)cc3CCN2C(=O)c2cccc(C(F)(F)F)c2)cc1 (stereo unspecified) | – | – | 157 | – | 132 | – | – | 1500 | 920 |
| CC(C)Oc1ccc2c(c1)CCN(C(=O)c1cccc(F)c1)C2COc1ccc(OC(F)(F)F)cc1 (stereo unspecified) | 4100 | 124 | 123 | 154 | 157 | 136 | 137 | 3200 | 2500 |
| COc1ccc(OCC2c3ccc(N(C)C(C)C)cc3CCN2C(=O)c2cccc(Cl)c2)cc1 (stereo unspecified) | 4000 | 228 | 235 | 404 | 424 | 500 | 549 | 5900 | 2000 |
| CCOc1ccc(OCC2c3ccc(OC(C)C)cc3CCN2C(=O)c2cccc(C(F)(F)F)c2)cc1 (stereo unspecified) | – | – | – | – | – | – | – | 2400 | 1300 |
| CCOc1ccc(OCC2c3ccc(N4CCOCC4)cc3CCN2C(=O)c2cccc(Cl)c2)cc1 (stereo unspecified) | – | 127 | – | 133 | – | 104 | – | – | – |
| COc1cccc(OCC2c3ccc(OC(C)C)cc3CCN2C(=O)c2cccc(Cl)c2)c1 (stereo unspecified) | 5400 | 99 | – | 132 | 132 | 125 | 125 | – | 6200 |
| COc1ccc(OCC2c3ccc(OC(C)C)cc3CCN2C(=O)c2ccc(OC)cc2)cc1 (stereo unspecified) | – | 110 | – | 138 | – | 114 | – | – | – |
| COc1ccc(OCC2c3ccc(N(C)C)cc3CCN2C(=O)c2cccc(Br)c2)cc1 (stereo unspecified) | 3800 | 99 | – | 285 | 293 | 307 | 327 | – | 2400 |
| COc1ccc(OCC2c3ccc(OC(C)C)cc3CCN2C(=O)c2cccc(N)c2)cc1 (stereo unspecified) | – | 106 | – | 105 | – | 107 | – | – | – |
| COc1ccc(OCC2c3ccc(OC(C)C)cc3CCN2C(=O)c2cccc(F)c2)cc1 (stereo unspecified) | – | – | – | – | – | – | – | 36000 | – |
| CC(C)Oc1ccc(OCC2c3ccc(OC(C)C)cc3CCN2C(=O)c2cccc(Cl)c2)cc1 (stereo unspecified) | – | 159 | 160 | 134 | 138 | 111 | – | 3800 | 1700 |
| COc1ccc(OCC2c3ccc(OCC(C)C)cc3CCN2C(=O)c2cccc(Cl)c2)cc1 (stereo unspecified) | 1400 | – | – | – | – | – | – | 1500 | 900 |
| COc1ccc(OCC2c3ccc(N(C)C)cc3CCN2C(=O)c2cccc(Cl)c2)cc1 (stereo unspecified) | 4400 | 127 | – | 288 | 315 | 322 | 349 | – | 4000 |
| CCOc1ccc(OCC2c3ccc(OCC)cc3CCN2C(=O)c2cccc(F)c2)cc1 (stereo unspecified) | – | 94 | – | 77 | – | 67 | – | – | – |
| CC(C)Oc1ccc(OCC2c3ccc(OC(C)C)cc3CCN2C(=O)c2cccc(F)c2)cc1 (stereo unspecified) | – | 179 | 185 | 133 | 135 | 103 | – | 7100 | 2700 |
| COc1ccc(OCC2c3ccc(OC(C)C)cc3CCN2C(=O)c2cccc(C(F)(F)F)c2)cc1 (stereo unspecified) | 2700 | – | – | – | – | – | – | 6100 | 1700 |

The remaining lines, values ahead:

| EC50 [1] [nM] | Activity [2] [%] | Emax [2] [%] | Activity [3] [%] | Emax [3] [%] | Activity [4] [%] | Emax [4] [%] | EC50 [5] [nM] | EC50 [6] [nM] | SMILES |
| --- | --- | --- | --- | --- | --- | --- | --- | --- | --- |
| – | 112 | – | 101 | – | 88 | – | – | – | CCOc1ccc(OCC2c3ccc(OC(C)C)cc3CCN2C(=O)c2ccc(Cl)cc2)cc1 (stereo unspecified) |
| – | 147 | 152 | 104 | – | 91 | – | 7200 | – | CCOc1ccc(OCC2c3ccc(OC(C)C)cc3CCN2C(=O)c2cccc(F)c2)cc1 (stereo unspecified) |
| – | 88 | – | 83 | – | 69 | – | – | – | CCOc1ccc(OCC2c3ccc(OC(C)C)cc3CCN2C(=O)c2ccccc2)cc1 (stereo unspecified) |
| – | 89 | – | 65 | – | 44 | – | – | – | CCOc1ccc(OCC2c3ccc(OC(C)C)cc3CCN2C(=O)c2cccc(OC)c2)cc1 (stereo unspecified) |
| 1200 | – | 184 | – | 170 | – | 159 | 550 | 1400 | CCOc1ccc(OCC2c3ccc(OC(C)C)cc3CCN2C(=S)c2cccc(F)c2)cc1 (stereo unspecified) |
| – | 67 | – | 93 | – | 79 | – | – | – | CCOc1ccc(OCC2c3ccc(OC(C)C)cc3CCN2C(=O)c2ccccc2Cl)cc1 (stereo unspecified) |
| – | 118 | – | 107 | – | 90 | – | – | – | CCOc1ccc(OCC2c3ccc(OC(C)C)cc3CCN2C(=O)c2ccc(F)cc2)cc1 (stereo unspecified) |
| – | 61 | – | 68 | – | 55 | – | – | – | CCOc1ccc(OCC2c3ccc(OC(C)C)cc3CCN2C(=O)c2ccccc2F)cc1 (stereo unspecified) |
| – | 98 | – | 117 | – | 105 | – | – | – | COc1ccc(OCC2c3ccc(OC(C)C)cc3CCN2C(=O)c2cccc(O)c2)cc1 (stereo unspecified) |
| – | 136 | 137 | 133 | 135 | 98 | – | 3400 | 1800 | CCOc1ccc(OCC2c3ccc(OC(C)C)cc3CCN2C(=O)c2cccc(Br)c2)cc1 (stereo unspecified) |
| – | 112 | – | 92 | – | 92 | – | – | – | CCOc1ccc(OCC2c3ccc(OC(C)C)cc3CCN2C(=O)c2cccc(-c3ccccc3)c2)cc1 (stereo unspecified) |
| – | 78 | – | 67 | – | 43 | – | – | – | CCOc1ccc(OCC2c3ccc(OC(C)C)cc3CCN2C(=O)c2cccc(C)c2)cc1 (stereo unspecified) |
